Test results reported in ChEMBL document CHEMBL1145359, “Synthesis and anticonvulsant activity of 4-(2-(2,6-dimethylphenylamino)-2-oxoethylamino)-N-(substituted)butanamides: a pharmacophoric hybrid approach” (Bioorg Med Chem Lett, 2007).
Activity calls are given as the source filed them.

Columns and labels:
Mus musculus [1] = assay: Anticonvulsant activity against subcutaneous picrotoxin-induced seizure in mouse at 300 mg/kg, ip after 4 hrs; assay type: functional, organism-based; parameters: dose 300 mg/kg
In short: (§1)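 Mice given intraperitoneal doses of 30, 100 and 300 mg/kg, with a vehicle-only control, then challenged with subcutaneous picrotoxin. Protection assessed at 0.5 h and 4 h after dosing. Recorded value is the lowest dose protecting half or more of the animals; a dash means no activity at 300 mg/kg.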

Mus musculus [2] = assay: Acute neurotoxicity in mouse at 300 mg/kg, ip after 4 hrs by rotarod test; assay type: toxicity, organism-based; parameters: dose 300 mg/kg, route intraperitoneal; settings: in vivo
In short: (§2)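 Mice dosed intraperitoneally at 30, 100 and 300 mg/kg; motor impairment scored at 0.5 h and 4 h after dosing. The value recorded is the minimum dose at which the effect appeared in half or more of the mice. A dash means no effect at the top dose of 300 mg/kg. A vehicle-treated control group was included.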

Mus musculus [3] = assay: Acute neurotoxicity in mouse at 100 mg/kg, ip after 0.5 hrs by rotarod test; assay type: toxicity, organism-based; parameters: dose 100 mg/kg, route intraperitoneal; settings: in vivo; in short: as §2
Mus musculus [4] = assay: Anticonvulsant activity against maximal-electroshock-induced seizure in mouse at 100 mg/kg, ip after 0.5 hrs; assay type: functional, organism-based; parameters: dose 100 mg/kg
In short: (§3)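 Mice received the compound intraperitoneally at 30, 100 or 300 mg/kg and were challenged with maximal electroshock 0.5 h later, scoring prevention of seizure spread. The value recorded is the minimum dose protecting half or more of the mice. A dash means no activity up to 300 mg/kg. A vehicle-treated control group was included.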

Mus musculus [5] = assay: Anticonvulsant activity against subcutaneous pentylenetetrazole-induced seizure in mouse at 300 mg/kg, ip after 0.5 hrs; assay type: functional, organism-based; parameters: dose 300 mg/kg
In short: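 Intraperitoneal dosing in mice at 30, 100 or 300 mg/kg, followed 0.5 h later by a subcutaneous pentylenetetrazole challenge, scoring protection against seizures (a seizure-threshold test). The value recorded is the minimum dose active in half or more of the mice. A dash means no activity at 300 mg/kg. A vehicle-treated control group was included.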

Mus musculus [6] = assay: Anticonvulsant activity against subcutaneous picrotoxin-induced seizure in mouse at 100 mg/kg, ip after 0.5 hrs; assay type: functional, organism-based; parameters: dose 100 mg/kg; in short: as §1
Mus musculus [7] = assay: Acute neurotoxicity in mouse at 100 mg/kg, ip after 4 hrs by rotarod test; assay type: toxicity, organism-based; parameters: dose 100 mg/kg, route intraperitoneal; settings: in vivo; in short: as §2
Mus musculus [8] = assay: Anticonvulsant activity against maximal-electroshock-induced seizure in mouse at 30 mg/kg, ip after 0.5 hrs; assay type: functional, organism-based; parameters: dose 30 mg/kg; in short: as §3
Mus musculus [9] = assay: Anticonvulsant activity against subcutaneous picrotoxin-induced seizure in mouse at 30 mg/kg, ip after 0.5 hrs; assay type: functional, organism-based; parameters: dose 30 mg/kg; in short: as §1
Mus musculus [10] = assay: Anticonvulsant activity against subcutaneous picrotoxin-induced seizure in mouse at 100 mg/kg, ip after 4 hrs; assay type: functional, organism-based; parameters: dose 100 mg/kg; in short: as §1
Mus musculus [11] = assay: Acute neurotoxicity in mouse at 300 mg/kg, ip after 0.5 hrs by rotarod test; assay type: toxicity, organism-based; parameters: dose 300 mg/kg, route intraperitoneal; settings: in vivo; in short: as §2
Mus musculus [12] = assay: Anticonvulsant activity against subcutaneous picrotoxin-induced seizure in mouse at 30 mg/kg, ip after 4 hrs; assay type: functional, organism-based; parameters: dose 30 mg/kg; in short: as §1
Mus musculus [13] = assay: Anticonvulsant activity against subcutaneous picrotoxin-induced seizure in mouse at 10 mg/kg, ip after 0.5 hrs; assay type: functional, organism-based; parameters: dose 10 mg/kg
Mus musculus [14] = assay: Anticonvulsant activity against subcutaneous pentylenetetrazole-induced seizure in mouse at 30 mg/kg, ip after 0.5 hrs; assay type: functional, organism-based; parameters: dose 30 mg/kg
In short: (§4)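 Mice dosed intraperitoneally at 30, 100 and 300 mg/kg, with a vehicle-treated control, then challenged with subcutaneous pentylenetetrazole to detect elevation of seizure threshold. Read 0.5 h after dosing.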

Mus musculus [15] = assay: Anticonvulsant activity against maximal-electroshock-induced seizure in mouse at 300 mg/kg, ip after 0.5 hrs; assay type: functional, organism-based; parameters: dose 300 mg/kg; in short: as §3
Mus musculus [16] = assay: Anticonvulsant activity against subcutaneous pentylenetetrazole-induced seizure in mouse at 100 mg/kg, ip after 0.5 hrs; assay type: functional, organism-based; parameters: dose 100 mg/kg; in short: as §4

SMILES | Activity (Mus musculus [1]) | Activity (Mus musculus [2]) | Activity (Mus musculus [3]) | Activity (Mus musculus [4]) | Activity (Mus musculus [5]) | Activity (Mus musculus [6]) | Activity (Mus musculus [7]) | Activity (Mus musculus [8]) | Activity (Mus musculus [9]) | Activity (Mus musculus [10]) | Activity (Mus musculus [11]) | Activity (Mus musculus [12]) | Activity (Mus musculus [13]) | Activity (Mus musculus [14]) | Activity (Mus musculus [15]) | Activity (Mus musculus [16])
Cc1cccc(C)c1NC(=O)CNCCCC(=O)N1CCCCC1 | inactive | Active | Active | Active | inactive | Active | – | – | – | – | – | – | – | – | – | –
O=C1NC(=O)C(c2ccccc2)(c2ccccc2)N1 [PHENYTOIN] | inactive | – | Active | – | inactive | – | Active | Active | – | – | – | – | – | – | – | –
Cc1cccc(C)c1NC(=O)CNCCCC(=O)O | – | Not Active | – | Active | inactive | – | – | – | Active | Active | Active | – | – | – | – | –
Cc1cccc(C)c1NC(=O)CCCNCC(=O)Nc1c(C)cccc1C | – | Not Active | – | Active | – | – | – | – | – | – | Active | Active | Active | Active | – | –
CCCCN(CCCC)C(=O)CCCNCC(=O)Nc1c(C)cccc1C | – | Not Active | – | Active | inactive | – | – | – | Active | Active | Active | – | – | – | – | –
Cc1cccc(C)c1NC(=O)CNCCCC(=O)Nc1cccc(Cl)c1C | – | Not Active | – | Active | inactive | Active | – | – | – | Active | Active | – | – | – | – | –
Cc1cccc(C)c1NC(=O)CNCCCC(=O)N(c1ccccc1)c1ccccc1 | Active | Not Active | – | – | inactive | Active | – | – | – | – | Active | – | – | – | Active | –
Cc1cccc(C)c1NC(=O)CNCCCC(=O)N(C)C | – | Active | – | – | inactive | Active | – | – | – | Active | Not Active | – | – | – | inactive | –
CCC1(C)CC(=O)NC1=O (centres undefined) [ETHOSUXIMIDE] | inactive | Not Active | – | – | – | – | – | – | – | – | Not Active | – | – | – | inactive | Active
Cc1ccc(NC(=O)CCCNCC(=O)Nc2c(C)cccc2C)c(C)c1 | – | Active | – | Active | Active | Active | – | – | – | Active | Active | – | – | – | – | –
Cc1cccc(NC(=O)CCCNCC(=O)Nc2c(C)cccc2C)c1 | – | Not Active | – | – | inactive | – | – | – | Active | Active | Active | – | – | – | inactive | –
Cc1cccc(C)c1NC(=O)CNCCCC(=O)Nc1ccccc1Br | – | Active | – | Active | inactive | – | – | – | Active | – | Active | Active | – | – | – | –
Cc1cccc(C)c1NC(=O)CNCCCC(=O)N1CCN(c2cccc(C(F)(F)F)c2)CC1 | – | Not Active | – | – | inactive | – | – | – | Active | Active | Not Active | – | – | – | inactive | –
Cc1cccc(C)c1NC(=O)CNCCCC(=O)Nc1ccccc1 | inactive | Active | – | Active | inactive | Active | – | – | – | – | Active | – | – | – | – | –
Cc1cccc(C)c1NC(=O)CNCCCC(=O)N1CCC(C)CC1 | – | – | Active | – | inactive | Active | Active | – | – | Active | – | – | – | – | inactive | –
CCC1(c2ccccc2)C(=O)NC(=O)NC1=O [PHENOBARBITAL] | – | Active | Active | Active | – | – | – | – | Active | Active | – | – | – | Active | – | –
